Compound activity as filed in PubChem BioAssay.
mIAP inh = blocks mouse intestinal alkaline phosphatase | inhibition, % at 10 µM | 0.2% of 330,000 active | purified mouse IAP, CDP-Star luminescence, 30 min;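 active = inhibition of at least 40% at 10 µM in the primary screen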;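 note: plate controls were DMSO with enzyme for no effect and no enzyme wells for full effect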
mIAP act = mouse IAP activation; muIAP, CDP-Star luminescence, 30 min; hits give high values; 1 = vehicle-only enzyme signal, 0 = enzyme-free wells; activation factor at 10 µM; 0.24% of 330,000 active;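 active = activation factor of at least 2 at 20 µM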
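also added = chemiluminescent substrate CDP-Star | test system = mouse IAP enzyme | signal = chemiluminescence readout | compound = DMSO-dissolved test compounds | incubation = 30 min at room temperature | benchmarks = DMSO wells, no-enzyme wells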
bIAP inh = intestinal alkaline phosphatase (bovine) inhibition | AID 1019 | 190,000 tested, under 10 active | inhibition, % at 20 µM | purified bovine IAP, CDP-star luminescence, 30 min;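 active = over 50% inhibition of intestinal alkaline phosphatase at 20 µM in the single-dose screen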
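Assay system – bovine IAP enzyme · Quantity – bovine IAP at 1/65,000,000 final dilution · Detection – CDP-star luminescence signal · Times – 30 min reaction at room temperature · Also added – CDP-star substrate at 30 µM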
hIAP block = human IAP inhibition; P09923; purified IAP, CDP-Star luminescence, 30 min; inhibition, % at 10 µM; 0.12% of 330,000 active; AID 2544;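 active = inhibition reaching a set limit with compound at 10 µM in the primary screen, cut at about 35% in these data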;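 note: plate controls were DMSO wells with enzyme for no effect and no-enzyme buffer wells for full effect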
Target sequence (P09923 whole entry, looked up): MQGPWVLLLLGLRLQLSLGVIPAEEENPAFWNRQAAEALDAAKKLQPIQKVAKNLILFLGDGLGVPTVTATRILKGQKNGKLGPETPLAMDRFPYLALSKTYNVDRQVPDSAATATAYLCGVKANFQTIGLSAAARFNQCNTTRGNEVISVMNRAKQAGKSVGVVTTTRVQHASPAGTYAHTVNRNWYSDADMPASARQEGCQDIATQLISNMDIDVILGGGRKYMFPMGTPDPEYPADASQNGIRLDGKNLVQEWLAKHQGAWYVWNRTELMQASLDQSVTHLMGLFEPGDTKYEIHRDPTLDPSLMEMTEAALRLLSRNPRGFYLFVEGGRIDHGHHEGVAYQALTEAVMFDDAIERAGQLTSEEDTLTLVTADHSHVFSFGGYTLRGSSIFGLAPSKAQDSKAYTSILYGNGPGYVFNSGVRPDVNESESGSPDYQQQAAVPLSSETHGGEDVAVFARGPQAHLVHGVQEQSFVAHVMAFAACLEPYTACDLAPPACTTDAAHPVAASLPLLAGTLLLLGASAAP
bIAP act = increases bovine intestinal alkaline phosphatase activity | purified bovine IAP, CDP-star luminescence, 30 min; hits give high values; fold of DMSO-control signal, blank-subtracted | AID 1016 | 0.17% of 200,000 active | activation factor at 20 µM;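 active = activation factor of 2 or more at 20 µM, a signal rise over negative controls twice the positive control's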
hIAP activ = human IAP activation | 0.16% of 330,000 active | AID 2524 | purified human IAP, CDP-Star luminescence, 30 min; hits give high values; 1 = vehicle-only enzyme, 0 = enzyme-free background | activation factor at 10 µM | P09923;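 active = activation factor of the enzyme at least 2-fold when tested at 20 µM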
* marks the source's active call; other numbers are inactive results; i = inactive; nt = no result shown. The list is not random: actives were taken first. Their share in the collection is about 0.79%.

SMILES	mIAP inh	mIAP act	bIAP inh	hIAP block	bIAP act	hIAP activ
O=C(Nc1ccccc1C(=O)NC(Cc1ccccc1)C(=O)NC1CCCCCC1)c1ccccc1 (configuration not stated)	-129	2.3*	-6	6	1.1	0.94
Cc1ccc(S(=O)(=O)N(C)S(=O)(=O)c2ccc(C#N)cc2)cc1	2	0.98	nt	8	nt	0.92
N#CC1=C(S)N(c2ccccc2)C(c2ccc(-c3cc(Cl)ccc3Cl)o2)NC1=O (configuration not stated)	16	0.83	-101	5	2*	0.95
Cc1nc2c3ccccc3nc(NNC(=O)CCC(=O)N3CCN(c4ccccc4F)CC3)n2n1	7	0.93	nt	-97	nt	2
CCOC(=O)C1CCN(C(=O)C2(NC(=O)Nc3ccccc3Cl)CCCCC2)CC1	-23	1.2	-249	-12	3.5*	1.1
Cc1c(CC(=O)NCCCC(=O)O)c(=O)oc2cc3c(cc12)CCC(C)(C)O3	-7	1.1	nt	-8	nt	1.1
Fc1ccc(N2N=C(c3cccs3)CC2c2ccccc2)cc1 (configuration not stated)	-80	1.8	-34	-1	1.3	1
Cc1ccc(NC(=O)C2CC(=O)n3c(nc4ccccc43)N2)cc1 (configuration not stated)	-99	2	-7	-68	1.1	1.7
COc1ccc(OC)c(NC(=O)C2CCN(Cc3cnn(-c4ccccc4)c3-n3cccc3)CC2)c1	-10	1.1	-14	3	1.1	0.97
O=C(NC(Nc1ccc(F)cc1)(C(F)(F)F)C(F)(F)F)c1cccnc1	-5	1	-96	-5	2*	1
CN1C(=O)C(=O)/C(=C(/O)c2ccccc2)C1c1ccc(Br)cc1 (configuration not stated)	-8	1.1	nt	4	nt	0.96
CC(=O)Nc1ccc(C2=NN(c3ccccc3)C(c3ccccc3)C2)cc1 (configuration not stated)	-134	2.3*	nt	-42	nt	1.4
C[C@@H]1O[C@@H](O[C@H]2[C@H](O)[C@@H](O)[C@H](Oc3c(-c4ccc(O)cc4)oc4cc(O)cc(O)c4c3=O)O[C@@H]2CO)[C@H](O)[C@H](O)[C@H]1O	-5	1.1	nt	-4	nt	1
S=C(NCc1cccnc1)Nc1cccc(Cl)c1	-14	1.1	11	-4	0.9	1
O=C(Nc1ccc(Cl)c(Cl)c1)Nc1cc(C(=O)NC2CC2)ccc1Cl	-116	2.2*	3	-15	1	1.1
Cc1ccc(-n2ncc(C(=O)Nc3cc(Cl)cc(Cl)c3)c2C2CCNCC2)cc1C	nt	nt	i	nt	6.1*	nt
COc1ccccc1NC(=S)NC(=O)/C=C/c1ccco1	42*	0.58	5	9	1	0.91
C=CCNC(=O)/C=C/c1c(F)cccc1Cl	-5	1.1	-169	-3	2.7*	1
Cc1c(Cl)c([N+](=O)[O-])nn1CC(=O)NCc1ccc(Cl)cc1	7	0.93	nt	-4	nt	1
COc1ccc(NC(=O)NC23CC4(C)CC(C)(CC(C)(C4)C2)C3)cc1OC	-294	3.9*	8	13	0.9	0.87
CCN(CC)CCn1c(=N)n(CC(=O)c2ccc(C)cc2)c2ccccc21	41*	0.59	nt	-3	nt	1
Cc1csc2c(N3CCN(C(=O)NC(C)(C)C)CC3)ncnc12	1	0.99	nt	2	nt	0.97
CC(=O)Nc1ccc(Sc2ccccc2C(=O)O)cn1	1	0.99	nt	4	nt	0.96
COc1ccc(COC(=O)C2=C(C)NC(=O)NC2c2ccccc2)cc1 (configuration not stated)	0	1	nt	-5	nt	1.1
S=C(Nc1ccc(Br)cc1)NC1CCCCC1	-150	2.5*	-11	1	1.1	0.99
SMILES	mIAP inh	mIAP act	bIAP inh	hIAP block	bIAP act	hIAP activ
COc1cccc(-c2csc(NC(=O)C3CC3)n2)c1	-7	1.1	-18	-6	1.2	1.1
COc1cc(NC(=O)[C@@H](NC(=O)c2ccco2)C(C)C)c(OC)cc1NC(=O)c1ccccc1	4	0.96	-9	17	1.1	0.83
Cc1cc(C)nc(N2CCCC(C(=O)Nc3nc4ccc(S(C)(=O)=O)cc4s3)C2)n1 (configuration not stated)	4	0.96	-430	7	5.3*	0.93
C/C(CC(=O)NC(C)C)=N\NC(=O)COc1cc(C)c(Br)cc1Br	-2	1	-159	6	2.6*	0.94
COc1ccc(C(=O)NCCCn2ccnc2)cc1	3	0.97	6	-26	0.9	1.3
Cc1ccc(C)n1-c1ccc(C(=O)NN)s1	-13	1.1	-110	-21	2.1*	1.2
CN(C)c1ccc(N2C(=O)CSC2=S)cc1	47*	0.53	8	10	0.9	0.9
CC(C)CC(C(=O)Nc1cccc(O)c1)N1C(=O)c2ccccc2C1=O (configuration not stated)	6	0.94	nt	6	nt	0.94
CC(C)NC(=O)N(C)C[C@H]1Oc2ccc(NC(=O)Nc3ccc4c(c3)OCO4)cc2C(=O)N([C@H](C)CO)C[C@@H]1C	-25	1.3	nt	-18	nt	1.2
NNC(=S)Nc1c(F)cc(F)cc1Br	15	0.85	nt	-6	nt	1.1
CC(c1ccccc1)N1CCn2c(nc3cc(NC(=O)c4cccs4)ccc32)C1 (configuration not stated)	2	0.98	-14	9	1.1	0.91
Fc1ccc(CNC(=S)Nc2cccc(C(F)(F)F)c2)cc1	-162	2.6*	2	-18	1	1.2
COc1ccc(CNC(=S)Nc2cccc(Cl)c2)cc1	-172	2.7*	nt	17	nt	0.83
Cc1cc(C)cc(N2CC(O)=C(c3nc4ccccc4c(=O)[nH]3)C2=N)c1	5	0.95	-11	-44	1.1	1.4
OC[C@@H]1[C@@H](c2ccc(Cl)cc2)C(c2ccccc2)=NN1c1ccccc1	-105	2*	nt	nt	nt	nt
COc1ccccc1NS(=O)(=O)c1cc([N+](=O)[O-])ccc1N/N=C/c1c[nH]c2ccccc12	22	0.78	47	11	0.5	0.89
COc1cccc2c1NC(C(=O)O)C1CC=CC21 (configuration not stated)	57*	0.43	12	-7	0.9	1.1
O=C(Nc1ccc(F)cc1)NC1(C(=O)NCc2ccco2)CCCCC1	-19	1.2	7	-14	0.9	1.1
Fc1ccc(-c2n[nH]c(=S)n2/N=C/c2c[nH]c3ccccc23)cc1	-16	1.2	-113	-28	2.1*	1.3
Cc1cc(OCC(=O)Nc2cccc(S(=O)(=O)N3CCCCC3)c2)ccc1Cl	-207	3.1*	nt	0	nt	1
Cn1cc(/C=C(\NC(=O)c2ccccc2Cl)C(=O)NCCCN2CCOCC2)c2ccccc21	-1	1	nt	-9	nt	1.1
CCOC(=O)c1cc(-c2ccccc2)n(CC(=O)Nc2cc(OC)cc(OC)c2)c1C	-116	2.2*	nt	-17	0.5	1.2
NC(=O)c1ccc(NC(=O)CSc2nnc(-c3ccc4c(c3)OCO4)o2)cc1	6	0.94	nt	-12	nt	1.1
COc1ccc(CNC(=O)CSCc2cnn(-c3ccccc3)c2-n2cccc2)cc1	-5	1	-146	-15	2.5*	1.1
